# Results of several laboratories.
# Lines come from different studies, so protocols differ.
# SLC10A2: Ileal sodium/bile acid cotransporter (SLC10A2, Homo sapiens, UniProt Q12908)
# SETD7: Histone-lysine N-methyltransferase SETD7 (SETD7, Homo sapiens, UniProt Q8WTS6)
# DRD5: D(1B) dopamine receptor (DRD5, Homo sapiens, UniProt P21918)
# HSD11B1: 11-beta-hydroxysteroid dehydrogenase 1 (HSD11B1, Homo sapiens, UniProt P28845)
# CNR2: Cannabinoid receptor 2 (CNR2, Homo sapiens, UniProt P34972)
# ADRB2: Beta-2 adrenergic receptor (ADRB2, Homo sapiens, UniProt P07550)
Structure (SMILES),target,assay,conditions,inhibition [%]
NS(=O)(=O)c1cc2c(cc1Cl)NC(C(Cl)Cl)NS2(=O)=O (stereo not drawn),SLC10A2,"transporter uptake, inhibitor, radiometric",1 mM,44.7
O=C(NC[C@H]1CN(c2ccc(N3CCOCC3=O)cc2)C(=O)O1)c1ccc(Cl)s1,"Coagulation factor X (F10, Homo sapiens, UniProt P00742)","enzyme activity, inhibitor, absorbance",0.1 µM,88.6
CN1CCCCC1CCN1c2ccccc2Sc2ccc([S+](C)[O-])cc21 (stereo not drawn),SLC10A2,"transporter uptake, inhibitor, radiometric",1 mM,73.6
CCN(c1cc(C#CCN2CCOCC2)cc(C(=O)NCc2c(C)cc(C)[nH]c2=O)c1C)[C@H]1CC[C@H](N(C)CCOC)CC1,"Histone-lysine N-methyltransferase SUV39H1 (SUV39H1, Homo sapiens, UniProt O43463)","enzyme activity, inhibitor",1 µM,11
O=C(O[C@@H]1Cc2c(O)cc(O)cc2O[C@@H]1c1cc(O)c(O)c(O)c1-c1c([C@H]2Oc3cc(O)cc(O)c3C[C@H]2O)cc(O)c(O)c1O)c1cc(O)c(O)c(O)c1,SETD7,cell-free assay,10 µM,53
CC(C)c1ncccc2nc(N)nc1-2,"72 kDa type IV collagenase (MMP2, Homo sapiens, UniProt P08253)","enzyme activity, inhibitor",50 µM,52
CCN(CC)c1ccc(C2Nc3ccc(C(=O)c4ccccc4)cc3NC3=C2C(=O)CC(C)(C)C3)cc1 (stereo not drawn),DRD5,"ligand displacement, radioligand",10 µM,37
O=C(c1ccccc1)c1ccc2n1CCC2C(=O)O (stereo not drawn),SLC10A2,"transporter uptake, inhibitor, radiometric",1 mM,< 10
CN(CCOc1ccc(CC2SC(=O)NC2=O)cc1)c1ccccn1 (stereo not drawn),HSD11B1,"enzyme activity, inhibitor","20 µM, lysate",< 40
Oc1cccc(Nc2nc(-c3ccc(F)cc3F)cs2)c1,CNR2,cell-free assay,10 µM,35.3
CN(C)c1ccc2nc3ccc(=[N+](C)C)cc-3sc2c1,SETD7,cell-free assay,10 µM,35
C=C(CC)C(=O)c1ccc(OCC(=O)O)c(Cl)c1Cl,HSD11B1,"enzyme activity, inhibitor","20 µM, lysate",< 40
O=C(c1ccc(Cl)cc1)N(Cc1ccccc1)C1CCCCC1,ADRB2,cell-free assay,10 µM,1.6
COc1ccc(-n2nc(OCCCN3CCCCC3)ccc2=O)cc1,CNR2,ligand displacement,1 µM,33.1
CC(=O)N[C@H]1CSSC[C@@H](C(=O)N[C@H](Cc2c[nH]c3ccccc23)C(N)=O)NC(=O)[C@H](Cc2ccccc2)NC(=O)[C@H](CCCNC(=N)N)NC1=O,"Melanocortin receptor 5 (MC5R, Homo sapiens, UniProt P33032)","ligand displacement, radioligand","10 µM, 40 min",0
O=C(O)c1cc(O)c2c(c1)[C@H]([C@H]1c3cc(C(=O)O)cc(O)c3C(=O)c3c(O[C@@H]4O[C@H](CO)[C@@H](O)[C@H](O)[C@H]4O)cccc31)c1cccc(O[C@@H]3O[C@H](CO)[C@@H](O)[C@H](O)[C@H]3O)c1C2=O,SETD7,cell-free assay,10 µM,36
NS(=O)(=O)c1cc2c(cc1C(F)(F)F)NC(Cc1ccccc1)NS2(=O)=O (stereo not drawn),SLC10A2,"transporter uptake, inhibitor, radiometric",1 mM,64.5
CCCCC(CC)CNC(=N)NC(=N)NCCCCCCNC(=N)NC(=N)NCC(CC)CCCC (stereo not drawn),SETD7,cell-free assay,10 µM,-110
CCCN(CCC)S(=O)(=O)c1ccc(C(=O)O)cc1,SLC10A2,"transporter uptake, inhibitor, radiometric",1 mM,47.4
O=C1N=C(N2CCCCN2)S/C1=C\c1ccc(F)cc1O,"Galanin receptor type 2 (GALR2, Homo sapiens, UniProt O43603)","ligand displacement, radioligand",10 µM,< 10
C=C(C)C(=O)Nc1cc(C(=O)O)cc(C(=O)O)c1,"Galanin receptor type 1 (GALR1, Homo sapiens, UniProt P47211)","cell-free assay, radioligand",10 µM,22
CN1CC(Oc2cnc(C#N)cc2-c2ccn3nc(NC(=O)C4CC4)cc3c2)C1,"Cyclin-dependent kinase-like 3 (CDKL3, Homo sapiens, UniProt Q8IVW4)","enzyme activity, inhibitor",1 µM,1
O=C1c2c(O)cccc2Cc2cccc(O)c21,SETD7,cell-free assay,10 µM,8
COc1ccc2c(c1)c(CC(=O)O)c(C)n2C(=O)c1ccc(Cl)cc1,SLC10A2,"transporter uptake, inhibitor, radiometric",1 mM,93.2
Cc1cc(O)c(C=O)c2c1C(=O)Oc1c(C)c(O)c3c(c1O2)C(O)OC3=O (stereo not drawn),SETD7,cell-free assay,10 µM,0
CNC(=O)c1cc(Oc2ccc(NC(=O)Nc3ccc(Cl)c(C(F)(F)F)c3)cc2)ccn1,"G protein-coupled receptor kinase 5 (GRK5, Homo sapiens, UniProt P34947)","enzyme activity, inhibitor",10 µM,0
O=C(O[C@@H]1Cc2c(O)cc(O)cc2O[C@@H]1c1cc(O)c(=O)c2c(O)c(O)cc([C@H]3Oc4cc(O)cc(O)c4C[C@H]3OC(=O)c3cc(O)c(O)c(O)c3)c2c1)c1cc(O)c(O)c(O)c1,SETD7,cell-free assay,10 µM,38
COc1cc(NC(C)=O)c(Cl)cc1C(=O)Nc1nccs1,ADRB2,cell-free assay,10 µM,-8.3
CCCNc1nc2ccccc2n1Cc1ccc(Cl)cc1,DRD5,ligand displacement,10 µM,69.6
C[C@@H](O)[C@H]1C(=O)N2C(C(=O)O)=C(S[C@@H]3CN[C@H](C(=O)N(C)C)C3)[C@H](C)[C@H]12,SLC10A2,"transporter uptake, inhibitor, radiometric",1 mM,< 10
CC(C)c1c(C(=O)Nc2ccccc2)c(-c2ccccc2)c(-c2ccc(F)cc2)n1CC[C@@H](O)C[C@@H](O)CC(=O)O,HSD11B1,"enzyme activity, inhibitor","20 µM, lysate",< 40
CCCCNc1cc(C(=O)O)cc(S(N)(=O)=O)c1Oc1ccccc1,SLC10A2,"transporter uptake, inhibitor, radiometric",1 mM,78.1
C=CC1=C(C)c2cc3[nH]c(cc4nc(cc5[nH]c(cc1n2)c(C)c5CCC(=O)O)C(CCC(=O)O)=C4C)c(C)c3C=C,SETD7,cell-free assay,10 µM,34
